Test results from ChEMBL document CHEMBL1135642, “Synthesis and biological evaluation of 7,8,9,10-tetrahydroimidazo[1,2-c]pyrido[3,4-e]pyrimdin-5(6H)-ones as functionally selective ligands of the benzodiazepine receptor site on the GABA(A) receptor” (J Med Chem, 2002).
pEC50, pKi: −log10 of the molar value.

How the values were obtained:
[1] = target: T1, Gamma-aminobutyric acid receptor subunit alpha-2 (Homo sapiens, UniProt P47869); assay: Effective concentration against gamma-aminobutyric acid (GABA) A receptor, alpha 2; parameters: species or system Xenopus laevis
T1 sequence (P47869 whole entry): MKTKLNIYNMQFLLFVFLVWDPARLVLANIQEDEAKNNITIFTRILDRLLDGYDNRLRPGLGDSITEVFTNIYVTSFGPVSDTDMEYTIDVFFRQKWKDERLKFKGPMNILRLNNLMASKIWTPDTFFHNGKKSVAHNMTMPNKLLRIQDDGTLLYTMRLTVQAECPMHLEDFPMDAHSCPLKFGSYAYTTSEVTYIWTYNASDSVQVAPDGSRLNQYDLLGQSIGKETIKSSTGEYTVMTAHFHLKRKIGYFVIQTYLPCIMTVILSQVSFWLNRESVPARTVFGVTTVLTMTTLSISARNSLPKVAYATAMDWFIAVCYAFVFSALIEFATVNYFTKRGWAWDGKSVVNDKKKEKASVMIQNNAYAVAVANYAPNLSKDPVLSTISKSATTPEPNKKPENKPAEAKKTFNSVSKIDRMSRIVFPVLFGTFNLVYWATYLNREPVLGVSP
In short: (§1)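 Xenopus laevis oocytes were injected with human cRNA for the α, β and γ subunits needed to express each receptor subtype (α1, α2, α3 or α5). Electrophysiological recording was used to read potentiation, and the effective concentration and maximal percent potentiation were derived from it.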

[2] = target: GABA-A receptor; anion channel; assay: Binding affinity was determined by displacement of [3H]flumazenil from rat cortex homogenates; format: functional
In short: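 Displacement of [3H]flumazenil from rat cortex homogenates. Values are averages (±SD); some analogues were run once as a single set of triplicates. NA means an IC50 was not achieved at the highest dose tested.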

[3] = target: T2, Gamma-aminobutyric acid receptor subunit alpha-1 (Homo sapiens, UniProt P14867); assay: Effective concentration against gamma-aminobutyric acid (GABA) A receptor, alpha 1; parameters: species or system Xenopus laevis; in short: as §1
T2 sequence (P14867 whole entry): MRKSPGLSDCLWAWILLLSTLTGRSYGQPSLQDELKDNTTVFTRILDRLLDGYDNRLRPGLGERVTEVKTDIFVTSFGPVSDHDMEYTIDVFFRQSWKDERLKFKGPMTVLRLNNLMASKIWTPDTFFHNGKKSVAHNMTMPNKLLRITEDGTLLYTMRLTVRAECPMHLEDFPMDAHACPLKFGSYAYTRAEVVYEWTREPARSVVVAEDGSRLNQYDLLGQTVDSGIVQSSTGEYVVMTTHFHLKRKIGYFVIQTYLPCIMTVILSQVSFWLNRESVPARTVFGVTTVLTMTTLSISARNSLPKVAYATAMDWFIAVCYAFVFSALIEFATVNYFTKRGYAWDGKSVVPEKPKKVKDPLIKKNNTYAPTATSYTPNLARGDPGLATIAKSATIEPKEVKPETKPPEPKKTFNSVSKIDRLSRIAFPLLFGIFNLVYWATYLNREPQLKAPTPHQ

[4] = target: T3, Gamma-aminobutyric acid receptor subunit alpha-2 (Homo sapiens) (UniProt P47869); assay: Maximum percent potentiation against gamma-aminobutyric acid (GABA) A receptor, alpha 2; details: Xenopus laevis; in short: as §1
T3 sequence (whole entry): T1 sequence (P47869 whole entry)

[5] = target: T4, Gamma-aminobutyric acid receptor subunit alpha-1 (Homo sapiens) (UniProt P14867); assay: Maximum percent potentiation against gamma-aminobutyric acid (GABA) A receptor, alpha 1; details: Xenopus laevis; in short: as §1
T4 sequence (whole entry): T2 sequence (P14867 whole entry)

[6] = target: T5, Gamma-aminobutyric acid receptor subunit alpha-3 (Homo sapiens, UniProt P34903); assay: Effective concentration against gamma-aminobutyric acid (GABA) A receptor, alpha 3; parameters: species or system Xenopus laevis; in short: as §1
T5 sequence (P34903 whole entry): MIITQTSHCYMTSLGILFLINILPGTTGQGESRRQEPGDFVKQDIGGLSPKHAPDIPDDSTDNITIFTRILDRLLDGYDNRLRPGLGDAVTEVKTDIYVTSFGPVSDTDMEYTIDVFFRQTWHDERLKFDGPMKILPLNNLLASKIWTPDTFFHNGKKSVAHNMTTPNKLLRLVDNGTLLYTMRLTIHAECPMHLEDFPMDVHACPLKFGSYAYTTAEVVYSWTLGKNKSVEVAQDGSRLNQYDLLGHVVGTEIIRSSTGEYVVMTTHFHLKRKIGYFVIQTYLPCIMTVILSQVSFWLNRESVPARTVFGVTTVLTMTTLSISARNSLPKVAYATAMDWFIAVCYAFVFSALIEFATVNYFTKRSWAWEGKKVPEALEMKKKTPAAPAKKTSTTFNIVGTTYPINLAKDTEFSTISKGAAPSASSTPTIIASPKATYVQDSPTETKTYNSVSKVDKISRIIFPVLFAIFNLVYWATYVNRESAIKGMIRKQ

[7] = target: T6, Gamma-aminobutyric acid receptor subunit alpha-5 (Homo sapiens, UniProt P31644); assay: Effective concentration against Gamma-aminobutyric acid A receptor, alpha 5; parameters: species or system Xenopus laevis; in short: as §1
T6 sequence (P31644 whole entry): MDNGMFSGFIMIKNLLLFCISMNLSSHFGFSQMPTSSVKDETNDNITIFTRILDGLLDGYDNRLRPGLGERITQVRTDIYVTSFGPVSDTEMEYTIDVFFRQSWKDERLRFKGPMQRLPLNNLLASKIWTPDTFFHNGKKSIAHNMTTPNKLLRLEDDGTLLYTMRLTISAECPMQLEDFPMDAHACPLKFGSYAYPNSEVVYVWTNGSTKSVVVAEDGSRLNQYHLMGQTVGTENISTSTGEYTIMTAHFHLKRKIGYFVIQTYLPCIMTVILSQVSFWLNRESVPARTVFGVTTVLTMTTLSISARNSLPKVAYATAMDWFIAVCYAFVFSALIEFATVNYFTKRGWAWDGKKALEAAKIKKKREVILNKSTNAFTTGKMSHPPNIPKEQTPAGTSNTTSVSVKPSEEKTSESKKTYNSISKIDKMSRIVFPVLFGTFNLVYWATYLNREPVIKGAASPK

[8] = target: T7, Gamma-aminobutyric acid receptor subunit alpha-3 (Homo sapiens) (UniProt P34903); assay: Maximum percent potentiation against gamma-aminobutyric acid (GABA) A receptor, alpha 3; details: Xenopus laevis; in short: as §1
T7 sequence (whole entry): T5 sequence (P34903 whole entry)

[9] = target: T8, Gamma-aminobutyric acid receptor subunit alpha-5 (Homo sapiens) (UniProt P31644); assay: Maximum percent potentiation against gamma-aminobutyric acid (GABA) A receptor, alpha 5; details: Xenopus laevis; in short: as §1
T8 sequence (whole entry): T6 sequence (P31644 whole entry)

Row | pEC50 [1] | pKi [2] | pEC50 [3] | Activity [4] [%] | Activity [5] [%] | SMILES | other results
1 | 6.81 | 7.95 | 6.92 | – | – | O=c1[nH]c2c(c3nc(-c4cccc(F)c4)cn13)CN(Cc1ccccc1)CC2 | –
2 | 6.57 | 8.64 | 7.09 | – | – | COc1cccc(-c2cn3c(=O)[nH]c4c(c3n2)CN(Cc2ccccc2)CC4)c1 | –
3 | – | – | – | 0 | 0 | CN1CCc2nc(O)n3cc(-c4ccccc4F)nc3c2C1 | –
4 | 6.68 | 8.70 | 7.04 | – | – | O=c1[nH]c2c(c3nc(-c4ccc(F)cc4F)cn13)CN(Cc1ccccc1)CC2 | pEC50 [6]: 6.30; pEC50 [7]: 6.49
5 | – | 6.91 | – | – | – | O=C(c1ccncc1)N1CCc2nc(O)n3cc(-c4ccccc4F)nc3c2C1 | –
6 | – | 6.41 | – | – | – | O=C(Cc1ccccc1)N1CCc2nc(O)n3cc(-c4ccccc4F)nc3c2C1 | –
7 | 6.55 | 7.59 | 6.77 | – | – | C=CCN1CCc2[nH]c(=O)n3cc(-c4ccccc4F)nc3c2C1 | pEC50 [6]: 6.46
8 | – | 7.14 | – | – | – | O=C(c1ccccn1)N1CCc2nc(O)n3cc(-c4ccccc4F)nc3c2C1 | –
9 | – | – | – | 71 | 114 | Oc1nc2c(c3nc(-c4ccccc4F)cn13)CN(CC1CCCCC1)CC2 | Activity [8]: 115%; Activity [9]: 101%
10 | – | 7.83 | – | – | – | CC(c1ccc(F)cc1)N1CCc2nc(O)n3cc(-c4ccccc4F)nc3c2C1 (stereo not given) | –
11 | > 7.00 | 7.41 | > 7.00 | – | – | O=C(OCc1ccccc1)N1CCc2[nH]c(=O)n3cc(-c4ccccc4F)nc3c2C1 | pEC50 [7]: 6.00
12 | – | 6.52 | – | – | – | O=C(c1ccccc1)N1CCc2nc(O)n3cc(-c4ccccc4)nc3c2C1 | –
13 | 6.73 | – | 7.44 | 82 | 59 | Oc1nc2c(c3nc(-c4cc(F)ccc4F)cn13)CN(Cc1ccccc1)CC2 | –
14 | – | 8.08 | – | – | – | CC(c1cccc(F)c1)N1CCc2nc(O)n3cc(-c4ccccc4F)nc3c2C1 (stereo not given) | –
15 | – | 6.92 | – | – | – | Oc1nc2c(c3nc(-c4ccc(Cl)cc4)cn13)CN(Cc1ccccc1)CC2 | –
16 | – | – | – | 184 | 63 | Oc1nc2c(c3nc(-c4ccc(F)cc4F)cn13)CN(Cc1ccccc1)CC2 | Activity [8]: 95%; Activity [9]: 30%
17 | 6.96 | 6.67 | 7.02 | 22 | 12 | CCC(=O)N1CCc2nc(O)n3cc(-c4ccccc4F)nc3c2C1 | Activity [8]: 9%; pEC50 [6]: 6.94; Activity [9]: 0%
18 | – | 6.10 | – | – | – | COc1ccccc1-c1cn2c(O)nc3c(c2n1)CN(Cc1ccccc1)CC3 | –
19 | – | – | – | 179 | 67 | Oc1nc2c(c3nc(-c4ccccc4)cn13)CN(Cc1ccccc1)CC2 | –
20 | – | 7.39 | – | 0 | 0 | CC(=O)N1CCc2nc(O)n3cc(-c4ccccc4F)nc3c2C1 | Activity [8]: 11%; pEC50 [6]: 7.15; Activity [9]: 0%
21 | – | – | – | 8 | 5 | O=C(OCc1ccccc1)N1CCc2nc(O)n3cc(-c4ccccc4F)nc3c2C1 | Activity [8]: 0%; Activity [9]: 3%
22 | 6.74 | – | 7.77 | – | – | O=c1[nH]c2c(c3nc(-c4ccccc4)cn13)CN(Cc1ccccc1)CC2 | –
23 | – | 8.19 | – | – | – | C[C@@H](c1ccccc1)N1CCc2nc(O)n3cc(-c4ccccc4F)nc3c2C1 | –
24 | – | 8.77 | – | – | – | CC(c1ccccc1F)N1CCc2nc(O)n3cc(-c4ccccc4F)nc3c2C1 (stereo not given) | –
